Rows were chosen to be rich in hits. Some 4.9% of all compounds tested hit in one or more screens of this group.
APP 5'UTR act: activates APP 5'UTR luciferase reporter. activation, % at 2 µM. SH-SY5Y APP 5'UTR luciferase reporter, luminescence; zero percent = DMSO vehicle wells. AID 1276. actives 1% (n = 190,000);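 active = activation above a set limit, based on mean plus 3 SD of controls, cut at about 140% in these data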
STAT1 act: increases IFN-gamma driven STAT1 reporter signal; activation (% of control), % at 5.5 µM; actives 2.6% (n = 200,000); NIH 3T3 STAT1-luciferase reporter, luminescence; 100% = IFN-gamma alone, no compound;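 active = activation above the screen-wide mean activation plus 3 SD, cut at about 130% in these data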
NF-kB expr up: compounds increasing NF-kB expression in human neuronal cells; fold change at 12.5 µM; NF-kB reporter expression; hits give high values; actives 1.6% (n = 190,000); in the data active = fold change above about 3.3
STAT3 inh-1: reduces IL-6 driven STAT3 reporter signal | U3A cells, IL-6 STAT3-luciferase reporter, luminescence; host cell line lacks STAT1 | inhibition, % at 5.5 µM | actives 0.89% (n = 190,000) | AID 862;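 active = inhibition above the mean inhibition across all screened compounds plus 3 SD, cut at about 44% in these data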
STAT3 activator: increases IL-6 driven STAT3 reporter signal; U3A cells, IL-6 STAT3-luciferase reporter, luminescence; 100% = signal with IL-6 EC80 alone; activation (% of control), % at 5.6 µM; actives 0.91% (n = 190,000);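 active = activation above the screen-wide mean of compound activation plus 3 SD, cut at about 130% in these data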
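Material: STAT1-lacking human U3A cells, STAT3 luciferase reporter | Benchmarks: IL-6-only wells as 100% reference | Probe or stimulus: IL-6 (33 ng/mL) | Timing: Compound 1 h, then IL-6 6 h at 37 °C | Detection: Luminescence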
STAT1 blocker: reduces IFN-gamma driven STAT1 reporter signal; actives 0.35% (n = 200,000); NIH 3T3 STAT1-luciferase reporter, luminescence; inhibition, % at 5.5 µM;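 active = inhibition above a set limit, the mean inhibition across all tested compounds plus 3 SD, cut at about 34% in these data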
STAT3 inh-2: STAT3 inhibition, confirmation assay; shares compounds with STAT3 inh-1; U3A cells, IL-6 STAT3 luciferase reporter, luminescence; cell line lacks STAT1; actives 45% (n = 1,200); inhibition, % at 5.7 µM;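 active = inhibition above the hit cutoff computed for the primary STAT3 screen, cut at about 44% in these data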
NFkB inh 2: counter-screen for STAT3 inhibitors: NF-kappaB inhibition. inhibition, % at 5.7 µM. shares compounds with STAT3 inh-1. HEK293T NF-kB luciferase reporter, TNF-alpha induced. actives 36% (n = 1,200);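 active = inhibition above the mean of solvent-only control wells plus 3 SD, cutoff set per campaign, cut at about 13% in these data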
STAT1 inh 2: counter-screen for STAT3 inhibitors: STAT1 inhibition; inhibition, % at 5.7 µM; shares compounds with STAT3 inh-1; actives 27% (n = 1,200); NIH 3T3 STAT1-luciferase reporter, IFN-gamma induced, luminescence;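 active = inhibition above the mean plus 3 SD of solvent-only control wells, limit set per screening run, cut at about 16% in these data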
Large screens that a line does not name were inactive (follow-up assays come after a bar, where shown).

Cc1ccc(Cl)cc1N1CCN(Cc2nc3ccsc3c(=O)[nH]2)CC1	none (no result: APP 5'UTR act)
Cc1ccc(C(=O)CSc2nnnn2C(C)C)c(C)c1	APP 5'UTR act 155, STAT3 inh-1 78 | STAT3 inh-2 49 | NFkB inh 2 22 | STAT1 inh 2 inactive
CSc1ccccc1C(=O)Nc1ccc2c(c1)OCCO2	none
CCCCNC(=O)CCCCCNS(=O)(=O)c1ccc(Br)cc1	none
Fc1ccc(-c2nnc(-c3ccc(Cl)cc3Cl)o2)cc1	APP 5'UTR act 141, STAT3 inh-1 70 | STAT3 inh-2 inactive | NFkB inh 2 inactive | STAT1 inh 2 inactive
O=C(CSc1cnc2ccccc2n1)c1ccc(F)cc1	APP 5'UTR act 188.9, NF-kB expr up 4.11, STAT3 inh-1 58.1 | STAT3 inh-2 inactive | NFkB inh 2 inactive | STAT1 inh 2 inactive
CCCNC(=O)C1CCN(c2cc(-c3ccccc3)nc3ncnn23)CC1	none
CCOc1cc(C(=O)Nc2cc(C)on2)cc(OCC)c1OCC	none
COc1cccc2cc(-c3nnc(-c4ccccc4)o3)c(=O)oc12	APP 5'UTR act 138, STAT3 inh-1 46 | STAT3 inh-2 inactive | NFkB inh 2 inactive | STAT1 inh 2 inactive
CCOC(=O)/C(C#N)=C/c1cc(C)n(-c2ccc(Br)cc2)c1C	none
CCS(=O)(=O)c1ccc(N=Nc2ccc(O)c3ncccc23)c(OC)c1	STAT3 inh-1 55 | STAT3 inh-2 inactive | NFkB inh 2 inactive | STAT1 inh 2 inactive
CCOC(=O)/C(=C/C=C1\Sc2ccccc2N1CC)C(C)=O	none
Cc1cc(C(=O)COc2ccccc2C(N)=O)c(C)n1CC1CCCO1 (stereo not drawn)	STAT3 inh-1 72.9 | STAT3 inh-2 70.4 | NFkB inh 2 21.8 | STAT1 inh 2 16.5
O=C(O)/C=C/c1ccc(OCc2cccc(F)c2)cc1	none
CN(CC(=O)NCc1ccccn1)S(=O)(=O)c1ccc(Br)cc1	none
C1=C(CCNc2ncnc3c2[nH]c2ccccc23)CCCC1	STAT3 inh-1 83 | STAT3 inh-2 78 | NFkB inh 2 41 | STAT1 inh 2 32
O=C(NCCOc1ccccc1)c1ccc2c(c1)OCO2	STAT3 inh-1 76 | STAT3 inh-2 inactive | NFkB inh 2 26 | STAT1 inh 2 inactive
CNC(=S)Nc1cccc(C(=O)O)c1	none
Cc1ccc(C(=O)NCc2ccco2)cc1S(=O)(=O)Nc1cccc(Cl)c1	none
CCSC1=N/C(=C/c2ccsc2)C(=O)N1c1ccccc1	none
CCN(C(=O)COC(=O)c1ccc2c(=O)n3c(nc2c1)CCC3)C1CCS(=O)(=O)C1 (stereo not drawn)	none
O=C(NCc1ccc(F)cc1)C1CCC(=O)N1C1CCCCC1 (stereo not drawn)	STAT3 inh-1 45 | STAT3 inh-2 inactive | NFkB inh 2 inactive | STAT1 inh 2 inactive
Clc1ccc(OCCN2CCN(c3ncnc4sccc34)CC2)cc1	STAT3 inh-1 88.6 | STAT3 inh-2 87.5 | NFkB inh 2 33.8 | STAT1 inh 2 22.8
CC(C)n1c(NCCc2ccccc2)nc2c1c(=O)n(C)c(=O)n2C	STAT3 inh-1 45.3 | STAT3 inh-2 inactive | NFkB inh 2 inactive | STAT1 inh 2 32.4
CC(=O)N1CCc2cc(S(=O)(=O)Nc3cccc(C(F)(F)F)c3)ccc21	STAT3 inh-1 43.5 | STAT3 inh-2 inactive | NFkB inh 2 inactive | STAT1 inh 2 19.3
CN(c1cccc(NC(=O)CN(c2ccc(C34CC5CC(CC(C5)C3)C4)cc2)S(C)(=O)=O)c1)S(C)(=O)=O	none
CCn1cc(C(=O)N(CCC(C)C)c2c(N)n(Cc3ccccc3)c(=O)[nH]c2=O)c(=O)c2ccc(C)nc21	none
OCc1cc(-c2ccc(Cl)c(Cl)c2)on1	none
CCCCCCCOc1ccc(-c2ccc(C#N)cn2)cc1	none
CN(C1CCCCC1)S(=O)(=O)c1ccc(C(=O)N2CCN(c3nc4ccccc4s3)CC2)cc1	none
CN=C1S/C(=C\c2cc(C)n(-c3ccccc3F)c2C)C(=O)N1C	STAT3 inh-1 56.3 | STAT3 inh-2 inactive | NFkB inh 2 inactive | STAT1 inh 2 inactive
COCCn1c(C)cc(C(=O)COC(=O)c2n[nH]c3ccccc23)c1C	STAT3 inh-1 83.4 | STAT3 inh-2 51.3 | NFkB inh 2 23.4 | STAT1 inh 2 inactive
CCOC(=O)C1CCCN(S(=O)(=O)c2ccc(S(=O)(=O)N(CC)CC)cc2)C1 (stereo not drawn)	STAT3 inh-1 77.9 | STAT3 inh-2 83.2 | NFkB inh 2 33.6 | STAT1 inh 2 26.7
Cc1cc(C(=O)CN2C(=O)c3ccccc3S2(=O)=O)c(C)n1-c1ccccc1	STAT3 inh-1 59 | STAT3 inh-2 78 | NFkB inh 2 16 | STAT1 inh 2 58
CC(C)c1ccc2oc(-c3ccc(N)cc3)nc2c1	NF-kB expr up 3.4, STAT3 inh-1 78 | STAT3 inh-2 inactive | NFkB inh 2 inactive | STAT1 inh 2 inactive
Cn1cc([N+](=O)[O-])c(C(=O)Nc2ccc(C(=O)N3CCCCC3)cc2)n1	none
COc1ccc2cc3cc(C(=O)Nc4cc(OC)c(OC)c(OC)c4)oc3nc2c1	STAT3 inh-1 46 | STAT3 inh-2 inactive | NFkB inh 2 inactive | STAT1 inh 2 inactive
Cc1ccc(S(=O)(=O)CCSC(=N)N)cc1	none
O=C(Nc1nc2c(s1)CN(Cc1ccccc1)CC2)C1CCC1	none
Cc1ccc2nc(NC(=O)c3cccs3)sc2c1	APP 5'UTR act 163, STAT1 act 129, NF-kB expr up 11, STAT3 inh-1 70 | STAT3 inh-2 inactive | NFkB inh 2 inactive | STAT1 inh 2 inactive
Cc1ccc(Cc2ccc(C(=O)NNC(N)=S)o2)cc1	none
COC(=O)c1cn(NC(=O)Cc2c(F)cccc2Cl)c(=O)c2ccccc12	none
CCCCCCCn1c2c(c(=N)c3c1CCC3)CCCC2	STAT3 inh-1 81 | STAT3 inh-2 88 | NFkB inh 2 37 | STAT1 inh 2 28
CSc1ccccc1-c1nnc(-c2ccc(Cl)cc2Cl)o1	none
Cc1ccc(-c2nc3cc(C)ccc3o2)cc1	APP 5'UTR act 175, STAT3 inh-1 84 | STAT3 inh-2 inactive | NFkB inh 2 40 | STAT1 inh 2 inactive
CCCc1ccc(-c2cc(C(=O)N/N=C/c3ccc([N+](=O)[O-])o3)c3ccccc3n2)cc1	STAT3 inh-1 48 | STAT3 inh-2 inactive | NFkB inh 2 inactive | STAT1 inh 2 inactive

Assay outcomes from PubChem.
